ChEMBL document CHEMBL1127817, “Antitumor agents. 150. 2',3',4',5',5,6,7-substituted 2-phenyl-4-quinolones and related compounds: their synthesis, cytotoxicity, and inhibition of tubulin polymerization” (J Med Chem, 1994)

Legend:
SK-MEL-5 = test: In vitro inhibition of tumor cell growth of SK-Mel-5, melanoma cell line; assay type: functional; conditions: Homo sapiens
SF-268 [1] = test: In vitro inhibition of tumor cell growth of SF-268, CNS tumor cell line; assay type: functional; conditions: Homo sapiens
DMS-114 = test: In vitro inhibition of tumor cell growth of DMS114, a small-cell lung cancer cell line; conditions: Homo sapiens
NCI-H226 = test: In vitro inhibition of tumor cell growth of NCI-H226, a non small-cell lung cancer cell line; assay type: functional; conditions: Homo sapiens
OVCAR-3 = test: In vitro inhibition of tumor cell growth of OVCAR-3, ovarian cancer cell line; assay type: functional; conditions: Homo sapiens
SF-295 = test: In vitro inhibition of tumor cell growth of SF-295, CNS tumor cell line; assay type: functional; conditions: Homo sapiens
Tubulin (Bos taurus) = Tubulin (Bos taurus) (UniProt Q6B856+Q862L2+Q862F3); test: Inhibition of colchicine binding to tubulin isolated from bovine brain tissue; assay type: functional; parameters: concentration or dose not given beside the values; conditions: concentration not given here
Summary of the method: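 1.0 μM tubulin incubated with 5.0 μM [3H]colchicine and 5.0 μM test agent; bound colchicine measured by DEAE-cellulose filter technique.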

HCT-116 = test: In vitro inhibition of tumor cell growth of HCT116, colon cancer cell line; assay type: functional; conditions: Homo sapiens
Tubulin beta chain = Tubulin beta chain (Bos taurus, UniProt Q6B856); test: Inhibition of tubulin polymerization; assay type: functional
RXF 393 = test: In vitro inhibition of tumor cell growth of RXF-393, renal cancer cell line; assay type: functional; conditions: Homo sapiens
KM-20L2 [2] = test: Inhibition of in vitro tumor cell growth in KM20L2, colon cancer cell line; assay type: functional; conditions: Homo sapiens
SF-268 [3] = test: In vitro inhibition of tumor cell growth ofSF-268, CNS tumor cell line; assay type: functional; conditions: Homo sapiens
KM-20L2 [4] = test: In vitro inhibition of tumor cell growth of KM20L2, colon cancer cell line; assay type: functional; conditions: Homo sapiens

Chain of Tubulin beta chain (Q6B856 whole entry): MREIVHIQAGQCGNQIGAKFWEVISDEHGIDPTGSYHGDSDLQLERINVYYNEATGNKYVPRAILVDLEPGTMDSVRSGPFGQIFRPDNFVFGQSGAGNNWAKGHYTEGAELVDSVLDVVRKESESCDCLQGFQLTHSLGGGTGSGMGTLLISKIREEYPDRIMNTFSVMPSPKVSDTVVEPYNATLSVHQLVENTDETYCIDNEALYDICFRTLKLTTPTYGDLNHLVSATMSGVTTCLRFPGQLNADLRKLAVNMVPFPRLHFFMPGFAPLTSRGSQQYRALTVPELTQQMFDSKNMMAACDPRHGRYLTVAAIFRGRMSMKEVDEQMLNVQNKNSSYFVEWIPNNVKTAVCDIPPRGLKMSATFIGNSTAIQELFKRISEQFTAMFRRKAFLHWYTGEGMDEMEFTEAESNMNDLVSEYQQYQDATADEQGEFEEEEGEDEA

Row | Compound | GI50 (SK-MEL-5) [µM] | GI50 (SF-268 [1]) [µM] | GI50 (DMS-114) [µM] | GI50 (NCI-H226) [µM] | GI50 (OVCAR-3) [µM] | GI50 (SF-295) [µM] | inhibition (Tubulin (Bos taurus)) [%] | GI50 (HCT-116) [µM] | IC50 (Tubulin beta chain) [µM] | GI50 (RXF 393) [µM] | GI50 (KM-20L2 [2]) [µM] | GI50 (SF-268 [3]) [µM] | GI50 (KM-20L2 [4]) [µM]
1 | O=c1cc(-c2ccccc2F)[nH]c2cc3c(cc12)OCO3 | 0.0209 | 2.29 | 0.513 | 0.447 | 0.0813 | 0.055 | 37 | 0.0603 | 0.85 |  |  |  | 
2 | COc1cccc(-c2cc(O)c3cc(OC)ccc3n2)c1 | 0.117 | 0.229 |  | 0.347 |  | 0.151 | 13 | 0.155 | 0.74 | 0.191 |  |  | 
3 | COc1ccccc1-c1cc(O)c2cc3c(cc2n1)OCO3 | 89.1 |  | 25.1 | 22.9 | 39.8 | 20.9 |  | 28.2 | 14 | 15.1 | 18.6 | 64.6 | 
4 | COc1cc(OC)cc(-c2cc(O)c3cc4c(cc3n2)OCO4)c1 | 0.309 | 0.708 | 0.302 | 0.219 | 0.195 | 0.257 | 31 | 0.316 | 0.62 | 0.219 |  |  | 0.708
5 | Oc1cc(-c2ccc[nH]2)nc2cc3c(cc12)OCO3 | 7.76 | > 100 | 32.4 | 35.5 | 30.9 | 33.9 |  | 29.5 | 18 | 15.8 |  |  | 20
6 | Oc1cc(-c2cccs2)nc2cc3c(cc12)OCO3 | 1.35 | 11.2 | 6.76 | 6.31 | 7.94 | 3.24 |  | 4.79 | 2.2 | 2.04 |  |  | 14.5
7 | COc1ccc(-c2cc(O)c3cc4c(cc3n2)OCO4)c(OC)c1 | 42.7 | 63.1 | 26.3 | 93.3 | > 100 | 45.7 |  | 40.7 | > 40 | 45.7 |  |  | 42.7
8 | Oc1c2c(nc3cc4c(cc13)OCO4)-c1ccccc1CC2 | > 100 | > 100 | > 100 | > 100 | > 100 | > 100 |  | > 100 | > 40 | > 100 |  |  | > 100
9 | COc1ccc(-c2cc(O)c3cc(Cl)ccc3n2)cc1 | > 100 | > 100 | > 100 | > 100 | > 100 | > 100 |  | > 100 | > 40 | > 100 |  |  | > 100
10 | Oc1cc(-c2ccccc2Cl)nc2cc3c(cc12)OCO3 | 0.0363 | 0.692 |  | 0.263 | 0.0776 |  | 24 | 0.0871 | 0.89 |  |  |  | 
11 | Oc1cc(-c2ccco2)nc2cc3c(cc12)OCO3 | 13.5 | 41.7 | 37.2 | 24.5 | 42.7 | 28.2 |  | 39.8 | 23 | 25.1 |  |  | 21.4
12 | COc1cc(-c2cc(O)c3cc4c(cc3n2)OCO4)cc(OC)c1OC | 93.3 | 32.4 | 83.2 | > 100 | > 100 | 32.4 |  | 74.1 | > 40 | 21.9 |  |  | > 100
13 | Oc1cc(-c2c[nH]c3ccccc23)nc2cc3c(cc12)OCO3 | > 100 | > 100 | > 100 | > 100 | > 100 | 91.2 |  | > 100 | 1.3 | > 100 |  |  | > 100
14 | CN(C)c1cccc(-c2cc(O)c3cc4c(cc3n2)OCO4)c1 | 0.195 | 0.741 | 0.407 | 0.316 | 0.245 | 0.24 |  | 0.372 | 0.7 | 0.24 |  |  | 0.229
15 | COc1cccc(-c2cc(O)c3cc4c(cc3n2)OCO4)c1 | 0.0372 |  | 0.24 | 0.2 | 0.0457 | 0.0912 |  | 0.174 | 0.57 | 0.0457 |  | 0.132 | 0.182
16 | Cc1ccc(-c2cc(O)c3cc4c(cc3n2)OCO4)cc1 | 1.74 | 2.19 |  | 1.58 | 0.427 | 1.91 | 12 | 0.676 |  |  |  |  | 1.41
17 | COc1ccc2nc(-c3cccc(N(C)C)c3)cc(O)c2c1 | 0.195 | 0.603 |  | 0.372 | 0.17 | 0.204 | 18 | 0.195 | 0.84 | 0.12 |  |  | 
18 | COc1ccc2nc(-c3ccc(O)cc3)cc(O)c2c1 | 0.288 | 0.417 | 0.178 | 0.209 | 0.302 | 0.245 |  | 0.209 | 5.6 | 0.17 |  |  | 0.407
19 | COc1ccc2nc(-c3ccccc3)cc(O)c2c1 |  |  |  |  |  |  | 11 |  | 0.61 |  |  |  | 
20 | COc1ccc(-c2cc(O)c3cc4c(cc3n2)OCO4)cc1OC | > 100 | > 100 | > 100 | > 100 | > 100 | > 100 |  | > 100 | > 40 | > 100 |  |  | > 100
